From ChEMBL document CHEMBL3271984, “Antifungal activity of 4-substituted crotonic acid esters” (1976)
≈ marks a conversion by molar mass, not a printed value. Calls of active or inactive are those of the source. The calls are words filed in the database; no cut-off is given here.

Key:
Format in all cases: functional
Candida albicans [1] = assay: Antifungal activity against Candida albicans ATCC 10231 assessed as growth inhibition at pH 7 incubated for 20 hrs in presence of 10% beef serum; details: for MIC: ATCC 10231, 20 h, read-out: MIC100
Procedure, shortened: (§1)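 Agar dilution in Sabouraud dextrose agar at pH 5.6 or 7.0, with or without 10% beef serum. C. albicans and M. mucedo were incubated 20 h at 37°; A. niger and T. mentagrophytes 5 days at 28°. The value is the minimal µg/ml giving 100% inhibition. Steps were 1 µg/ml up to 10, 2 up to 20, then 10 up to 100 µg/ml maximum.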

Candida albicans [2] = assay: Antifungal activity against Candida albicans ATCC 10231 assessed as growth inhibition at pH 5.6 incubated for 20 hrs in absence of 10% beef serum; details: for MIC: ATCC 10231, 20 h, read-out: MIC100; procedure, shortened: as §1
Candida albicans [3] = assay: Antifungal activity against Candida albicans ATCC 10231 assessed as growth inhibition at pH 5.6 incubated for 20 hrs in presence of 10% beef serum; details: for MIC: ATCC 10231, 20 h, read-out: MIC100; procedure, shortened: as §1
Candida albicans [4] = assay: Antifungal activity against Candida albicans ATCC 10231 assessed as growth inhibition at pH 7 incubated for 20 hrs in absence of 10% beef serum; details: for MIC: ATCC 10231, 20 h, read-out: MIC100; procedure, shortened: as §1
Aspergillus niger [5] = assay: Antifungal activity against Aspergillus niger ATCC 1004 assessed as growth inhibition at pH 5.6 incubated for 5 days in absence of 10% beef serum; details: for MIC: ATCC 1004, 120 h, read-out: MIC100; procedure, shortened: as §1
Aspergillus niger [6] = assay: Antifungal activity against Aspergillus niger ATCC 1004 assessed as growth inhibition at pH 5.6 incubated for 5 days in presence of 10% beef serum; details: for MIC: ATCC 1004, 120 h, read-out: MIC100; procedure, shortened: as §1
Aspergillus niger [7] = assay: Antifungal activity against Aspergillus niger ATCC 1004 assessed as growth inhibition at pH 7 incubated for 5 days in absence of 10% beef serum; details: for MIC: ATCC 1004, 120 h, read-out: MIC100; procedure, shortened: as §1
Aspergillus niger [8] = assay: Antifungal activity against Aspergillus niger ATCC 1004 assessed as growth inhibition at pH 7 incubated for 5 days in presence of 10% beef serum; details: for MIC: ATCC 1004, 120 h, read-out: MIC100; procedure, shortened: as §1
Mucor mucedo [9] = assay: Antifungal activity against Mucor mucedo ATCC 7941 assessed as growth inhibition at pH 5.6 incubated for 20 hrs in absence of 10% beef serum; details: for MIC: ATCC 7941, 20 h, read-out: MIC100; procedure, shortened: as §1
Mucor mucedo [10] = assay: Antifungal activity against Mucor mucedo ATCC 7941 assessed as growth inhibition at pH 5.6 incubated for 20 hrs in presence of 10% beef serum; details: for MIC: ATCC 7941, 20 h, read-out: MIC100; procedure, shortened: as §1
Mucor mucedo [11] = assay: Antifungal activity against Mucor mucedo ATCC 7941 assessed as growth inhibition at pH 7 incubated for 20 hrs in absence of 10% beef serum; details: for MIC: ATCC 7941, 20 h, read-out: MIC100; procedure, shortened: as §1
Mucor mucedo [12] = assay: Antifungal activity against Mucor mucedo ATCC 7941 assessed as growth inhibition at pH 7 incubated for 20 hrs in presence of 10% beef serum; details: for MIC: ATCC 7941, 20 h, read-out: MIC100; procedure, shortened: as §1
[13] = system: Trichophyton mentagrophytes; assay: Antifungal activity against Trichophyton mentagrophytes ATCC 9129 assessed as growth inhibition at pH 5.6 incubated for 5 days in absence of 10% beef serum; details: for MIC: ATCC 9129, 120 h, read-out: MIC100; procedure, shortened: as §1
[14] = system: Trichophyton mentagrophytes; assay: Antifungal activity against Trichophyton mentagrophytes ATCC 9129 assessed as growth inhibition at pH 5.6 incubated for 5 days in presence of 10% beef serum; details: for MIC: ATCC 9129, 120 h, read-out: MIC100; procedure, shortened: as §1
[15] = system: Trichophyton mentagrophytes; assay: Antifungal activity against Trichophyton mentagrophytes ATCC 9129 assessed as growth inhibition at pH 7 incubated for 5 days in absence of 10% beef serum; details: for MIC: ATCC 9129, 120 h, read-out: MIC100; procedure, shortened: as §1
[16] = system: Trichophyton mentagrophytes; assay: Antifungal activity against Trichophyton mentagrophytes ATCC 9129 assessed as growth inhibition at pH 7 incubated for 5 days in presence of 10% beef serum; details: for MIC: ATCC 9129, 120 h, read-out: MIC100; procedure, shortened: as §1

Row | Structure (SMILES) | MIC (Candida albicans [1]) [µg/mL] | MIC (Candida albicans [2]) [µg/mL] | MIC (Candida albicans [3]) [µg/mL] | MIC (Candida albicans [4]) [µg/mL] | MIC100 (Aspergillus niger [5]) | MIC100 (Aspergillus niger [6]) | MIC100 (Aspergillus niger [7]) | MIC100 (Aspergillus niger [8]) | MIC (Mucor mucedo [9]) [µg/mL] | MIC (Mucor mucedo [10]) [µg/mL] | MIC (Mucor mucedo [11]) [µg/mL] | MIC (Mucor mucedo [12]) [µg/mL] | MIC [13] [µg/mL] | MIC [14] [µg/mL] | MIC [15] [µg/mL] | MIC [16] [µg/mL] | MIC (Aspergillus niger [5]) [µg/mL] | MIC (Aspergillus niger [6]) [µg/mL] | MIC (Aspergillus niger [7]) [µg/mL] | MIC (Aspergillus niger [8]) [µg/mL] | further results
1 | CCCCCCOC(=O)/C=C/CBr | 90 | 20 (≈ 80.3 µM) | 70 | 20 (≈ 80.3 µM) | inactive | inactive | inactive | inactive | 14 (≈ 56.2 µM) | 40 | 16 (≈ 64.2 µM) | 50 | < 1 | 14 | 4 (≈ 16.1 µM) | 30 | – | – | – | – | –
2 | CCCOC(=O)/C=C/CI | 20 | 10 (≈ 39.4 µM) | 16 | 12 (≈ 47.2 µM) | – | – | – | – | 2 (≈ 7.87 µM) | 5 | 3 (≈ 11.8 µM) | 6 | < 1 | 3 | 2 (≈ 7.87 µM) | 7 | 30 (≈ 118 µM) | 60 | 30 (≈ 118 µM) | 60 | –
3 | CCOC(=O)/C=C/CI | 18 | 8 (≈ 33.3 µM) | 18 | 10 (≈ 41.7 µM) | – | – | – | – | < 1 | 4 | 3 (≈ 12.5 µM) | 5 | < 1 | 2 | 2 (≈ 8.33 µM) | 4 | 40 (≈ 167 µM) | 50 | 40 (≈ 167 µM) | 40 | –
4 | COC(=O)/C=C/CF | – | – | – | – | inactive | inactive | inactive | inactive | – | – | – | – | – | – | – | – | – | – | – | – | MIC100 (Candida albicans [1]): inactive; MIC100 (Candida albicans [2]): inactive; MIC100 (Candida albicans [3]): inactive; MIC100 (Candida albicans [4]): inactive; MIC100 (Mucor mucedo [9]): inactive; MIC100 (Mucor mucedo [10]): inactive; MIC100 (Mucor mucedo [11]): inactive; MIC100 (Mucor mucedo [12]): inactive; MIC100 [13]: inactive; MIC100 [14]: inactive; MIC100 [15]: inactive; MIC100 [16]: inactive
5 | COC(=O)/C=C/CI | 18 | 16 (≈ 70.8 µM) | 30 | 20 (≈ 88.5 µM) | – | – | – | – | 9 (≈ 39.8 µM) | 10 | 9 (≈ 39.8 µM) | 8 | < 1 | 3 | 2 (≈ 8.85 µM) | 4 | 30 (≈ 133 µM) | 40 | 30 (≈ 133 µM) | 40 | –
6 | COC(=O)/C=C/CCl | – | – | – | – | inactive | inactive | inactive | inactive | 60 (≈ 446 µM) | 80 | 80 (≈ 595 µM) | 90 | 4 (≈ 29.7 µM) | 40 | 60 (≈ 446 µM) | 60 | – | – | – | – | MIC100 (Candida albicans [1]): inactive; MIC100 (Candida albicans [2]): inactive; MIC100 (Candida albicans [3]): inactive; MIC100 (Candida albicans [4]): inactive
7 | CCCCCCOC(=O)/C=C/CI | 90 | 16 (≈ 54 µM) | 80 | 30 (≈ 101 µM) | inactive | inactive | inactive | inactive | 14 (≈ 47.3 µM) | 40 | 14 (≈ 47.3 µM) | 50 | < 1 | 8 | 3 (≈ 10.1 µM) | 20 | – | – | – | – | –
8 | CCCCCOC(=O)/C=C/CI | 50 | 5 (≈ 17.7 µM) | 40 | 12 (≈ 42.5 µM) | – | inactive | – | inactive | 4 (≈ 14.2 µM) | 9 | 3 (≈ 10.6 µM) | 12 | < 1 | 4 | 2 (≈ 7.09 µM) | 10 | 40 (≈ 142 µM) | – | 30 (≈ 106 µM) | – | –
9 | CCCCCOC(=O)/C=C/CBr | 50 | 20 (≈ 85.1 µM) | 50 | 30 (≈ 128 µM) | – | inactive | – | inactive | 3 (≈ 12.8 µM) | 14 | 14 (≈ 59.5 µM) | 30 | < 1 | 4 | 2 (≈ 8.51 µM) | 10 | 70 (≈ 298 µM) | – | 70 (≈ 298 µM) | – | –
10 | CCCOC(=O)/C=C/CBr | 40 | 18 (≈ 86.9 µM) | 30 | 30 (≈ 145 µM) | – | – | – | – | 4 (≈ 19.3 µM) | 5 | 4 (≈ 19.3 µM) | 7 | < 1 | 3 | 3 (≈ 14.5 µM) | 7 | 80 (≈ 386 µM) | 90 | 60 (≈ 290 µM) | 80 | –
11 | COC/C=C/C(=O)OC | – | – | – | – | – | – | – | – | – | – | – | – | – | – | – | – | – | – | – | – | MIC100 (Mucor mucedo [9]): inactive; MIC100 [13]: inactive
